# Assays:
# P388 [1] = assay: Antitumor activity against mouse P388 cells allografted in CD2F1 mouse assessed as increase in mouse survival at 3.75 mg/kg, ip of total 9 doses starting 24 hrs post tumor inoculation measured on day 5 of inoculation relative to control; format: functional; details: route intraperitoneal
# How it was run: (§1)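 Male CD2F1 mice inoculated ip with 6×10^6 P388 leukemia cells. Dosing was ip as a suspension in distilled water–Tween 80, nine daily doses starting 24 h after inoculation. Activity was read as median survival time of treated vs control mice (% T/C); % T/C ≥ 120 was considered significant. Groups were 6 mice.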
# Mus musculus [2] = assay: Toxicity in mouse P388 cells allografted CD2F1 mouse assessed as mouse survival at 1.88 mg/kg, ip of total 9 doses starting 24 hrs post tumor inoculation measured on day 5 of inoculation relative to control; format: organism-based; parameters: dose 1.88 mg/kg, route intraperitoneal; details: in vivo
# How it was run: (§2)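 Male CD2F1 mice bearing ip P388 leukemia (6×10^6 cells) were dosed ip with nine daily doses in distilled water–Tween 80 suspension, starting 24 h after inoculation. Survivors per group of 6 were counted on day 5, i.e. 4 days after the first dose. Body-weight change of treated minus control mice was also recorded.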
# P388 [3] = assay: Antitumor activity against mouse P388 cells allografted in CD2F1 mouse assessed as increase in mouse survival at 7.5 mg/kg, ip of total 9 doses starting 24 hrs post tumor inoculation measured on day 5 of inoculation relative to control; format: functional; details: route intraperitoneal; how it was run: as §1
# P388 [4] = assay: Antitumor activity against mouse P388 cells allografted in CD2F1 mouse assessed as increase in mouse survival at 1.88 mg/kg, ip of total 9 doses starting 24 hrs post tumor inoculation measured on day 5 of inoculation relative to control; format: functional; details: route intraperitoneal; how it was run: as §1
# Mus musculus [5] = assay: Toxicity in mouse P388 cells allografted CD2F1 mouse assessed as body weight loss at 15 mg/kg, ip of total 9 doses starting 24 hrs post tumor inoculation measured on day 5 of inoculation relative to control; format: organism-based; parameters: dose 15 mg/kg, route intraperitoneal; details: in vivo
# How it was run: (§3)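 Male CD2F1 mice inoculated ip with 6×10^6 P388 leukemia cells. Compounds given ip as distilled water–Tween 80 suspension, nine daily doses starting 24 h after inoculation; six mice per dose group. Treated-minus-control body-weight change (T − C) and toxicity-day survivors recorded on day 5 (4 days after first dose).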
# Mus musculus [6] = assay: Toxicity in mouse P388 cells allografted CD2F1 mouse assessed as body weight loss at 7.5 mg/kg, ip of total 9 doses starting 24 hrs post tumor inoculation measured on day 5 of inoculation relative to control; format: organism-based; parameters: dose 7.5 mg/kg, route intraperitoneal; details: in vivo; how it was run: as §3
# Mus musculus [7] = assay: Toxicity in mouse P388 cells allografted CD2F1 mouse assessed as body weight loss at 3.75 mg/kg, ip of total 9 doses starting 24 hrs post tumor inoculation measured on day 5 of inoculation relative to control; format: organism-based; parameters: dose 3.75 mg/kg, route intraperitoneal; details: in vivo; how it was run: as §3
# P388 [8] = assay: Antitumor activity against mouse P388 cells allografted in CD2F1 mouse assessed as increase in mouse survival at 15 mg/kg, ip of total 9 doses starting 24 hrs post tumor inoculation measured on day 5 of inoculation relative to control; format: functional; details: route intraperitoneal; how it was run: as §1
# Mus musculus [9] = assay: Toxicity in mouse P388 cells allografted CD2F1 mouse assessed as mouse survival at 7.5 mg/kg, ip of total 9 doses starting 24 hrs post tumor inoculation measured on day 5 of inoculation relative to control; format: organism-based; parameters: dose 7.5 mg/kg, route intraperitoneal; details: in vivo; how it was run: as §2
# Mus musculus [10] = assay: Toxicity in mouse P388 cells allografted CD2F1 mouse assessed as body weight loss at 1.88 mg/kg, ip of total 9 doses starting 24 hrs post tumor inoculation measured on day 5 of inoculation relative to control; format: organism-based; parameters: dose 1.88 mg/kg, route intraperitoneal; details: in vivo; how it was run: as §3
# Mus musculus [11] = assay: Toxicity in mouse P388 cells allografted CD2F1 mouse assessed as mouse survival at 3.75 mg/kg, ip of total 9 doses starting 24 hrs post tumor inoculation measured on day 5 of inoculation relative to control; format: organism-based; parameters: dose 3.75 mg/kg, route intraperitoneal; details: in vivo; how it was run: as §2
# P388 [12] = assay: Antitumor activity against mouse P388 cells allografted in CD2F1 mouse assessed as increase in mouse survival at 30 mg/kg, ip of total 9 doses starting 24 hrs post tumor inoculation measured on day 5 of inoculation relative to control; format: functional; details: route intraperitoneal; how it was run: as §1
# Mus musculus [13] = assay: Toxicity in mouse P388 cells allografted CD2F1 mouse assessed as mouse survival at 30 mg/kg, ip of total 9 doses starting 24 hrs post tumor inoculation measured on day 5 of inoculation relative to control; format: organism-based; parameters: dose 30 mg/kg, route intraperitoneal; details: in vivo; how it was run: as §2
# Mus musculus [14] = assay: Toxicity in mouse P388 cells allografted CD2F1 mouse assessed as mouse survival at 15 mg/kg, ip of total 9 doses starting 24 hrs post tumor inoculation measured on day 5 of inoculation relative to control; format: organism-based; parameters: dose 15 mg/kg, route intraperitoneal; details: in vivo; how it was run: as §2
# Mus musculus [15] = assay: Toxicity in mouse P388 cells allografted CD2F1 mouse assessed as body weight loss at 30 mg/kg, ip of total 9 doses starting 24 hrs post tumor inoculation measured on day 5 of inoculation relative to control; format: organism-based; parameters: dose 30 mg/kg, route intraperitoneal; details: in vivo; how it was run: as §3
smiles,measurement,setting,value
CNC(=O)OCc1c(COC(=O)NC)c(-c2ccc(-c3ccccc3)cc2)n(C)c1C,T/C,P388 [1],144%
same,Activity,Mus musculus [2],Non-toxic
same,T/C,P388 [3],144%
same,T/C,P388 [4],135%
same,Activity,Mus musculus [5],3.1 g
same,Activity,Mus musculus [6],2.2 g
same,Activity,Mus musculus [7],1.3 g
same,T/C,P388 [8],153%
same,Activity,Mus musculus [9],Non-toxic
same,Activity,Mus musculus [10],0.6 g
same,Activity,Mus musculus [11],Non-toxic
same,T/C,P388 [12],144%
same,Activity,Mus musculus [13],Non-toxic
same,Activity,Mus musculus [14],Non-toxic
same,Activity,Mus musculus [15],3.6 g

# From ChEMBL document CHEMBL3243962, “Antileukemic activity of derivatives of 1,2-dimethyl-3,4-bis(hydroxymethyl)-5-phenylpyrrole bis(N-methylcarbamate)” (J Med Chem, 1979)
